Compounds with a hit are over-represented: about 1.5% of the library has one in this group of screens.
EBI2 block – antagonists of human EBI2 receptor; EBI2 beta-arrestin recruitment, luminescence, 7a,25-OHC stimulated; inhibition, % at 5 µM; 360,000 compounds, 0.81% hits; in the data active means inhibition above about 38%;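 further: enzyme fragment complementation signal reports receptor beta-arrestin coupling in cells; 0% = agonist plus DMSO wells and 100% = wells without agonist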
Target sequence (P32249 whole entry, looked up, the tested form may be a part): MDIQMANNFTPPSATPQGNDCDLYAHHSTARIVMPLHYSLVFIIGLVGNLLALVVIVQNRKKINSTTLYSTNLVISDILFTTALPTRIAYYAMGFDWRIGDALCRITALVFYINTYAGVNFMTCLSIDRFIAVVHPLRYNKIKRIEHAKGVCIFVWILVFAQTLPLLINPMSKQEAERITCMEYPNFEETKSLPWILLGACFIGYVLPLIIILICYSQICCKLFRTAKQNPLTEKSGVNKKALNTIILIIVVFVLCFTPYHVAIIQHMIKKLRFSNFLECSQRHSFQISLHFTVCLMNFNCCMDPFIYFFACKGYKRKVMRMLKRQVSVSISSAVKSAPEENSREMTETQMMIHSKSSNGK
APJ agonist – activates the human apelin receptor APJ. activation, % at 20 µM. AID 2520. 330,000 compounds, 0.11% hits. CHO-K1 APJ PathHunter beta-arrestin, luminescence; 0% DMSO wells, 100% apelin. P35414;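 active means activation more than six SD over the plate average, tested at 20 µM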;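 further: 0% = DMSO alone and 100% = apelin-13 at 10 nM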
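Test system – PathHunter CHO-K1 APJ (AGTRL-1) beta-arrestin reporter cells · Input – 1000 cells/well · Compound – single test compound dose, 20 µM final, 1% DMSO · Times – compound stimulation 90 min at 25 °C, detection 60 min · Technique – beta-gal luminescence · Read-out basis – APJ–arrestin association signal · Control set – negative DMSO alone, positive Apelin-13 at 10 nM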
APJ antagonist – APJ receptor antagonism; P35414; CHO-K1 APJ beta-arrestin complementation, luminescence; 330,000 compounds, 0.32% hits; AID 2521; inhibition, % at 20 µM;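 active means inhibition above about 40% at 20 µM, limit read from the data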;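 further: cells challenged with 10 nM apelin-13 agonist together with compound; plate controls were apelin-13 plus DMSO wells for no effect and DMSO wells lacking apelin-13 for full effect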
CXCR6 block – blocks human CXCR6 beta-arrestin recruitment. O00574. CHO-K1 PathHunter CXCR6 beta-arrestin, luminescence. inhibition, % at 20 µM. 360,000 compounds, 0.36% hits. AID 602244; in the data active means inhibition above about 34%, passing the limit was not always enough;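 further: antagonist mode with CXCL16 agonist at 10 nM final; 0% = 10 nM CXCL16 with DMSO and 100% = unstimulated wells without agonist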
CCR6 antagonist – antagonists of human CCR6 receptor; P51684; CHO-K1 CCR6 PathHunter beta-arrestin, luminescence, CCL20-stimulated; inhibition, % at 20 µM; 340,000 compounds, 0.49% hits;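 active means compounds whose inhibition of the agonist-driven luminescence signal at 20 µM reaches about 50%, limit read from the data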;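 further: cells stimulated with CCL20 at 14 nM final; plate controls were DMSO with CCL20 for no effect and DMSO without agonist for full effect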
An asterisk follows results filed as active; / = not tested or not shown.

SMILES	EBI2 block	APJ agonist	APJ antagonist	CXCR6 block	CCR6 antagonist
O=[N+]([O-])c1ccc(S(=O)Cc2ccccc2)c([N+](=O)[O-])c1 (stereo not drawn)	7	/	/	92*	102*
O=C(C1CC1)N1N=C(c2ccc(Cl)cc2)CC1(O)C(F)(F)F (stereo not drawn)	-2	-1	3	3	12
C[C@@H](NC(=O)[C@@H]1CCCN1C(=O)[C@@H]1CCCN1C(=O)c1cccc(Cl)c1)c1ccccc1	-9	/	/	-7	/
Clc1ccc(-c2ccccc2)cn1	1	-1	0	-6	0
COc1ccc(CC(=O)NCCS(=O)(=O)N2CCN(c3ccccc3OC)CC2)cc1	2	-5	8	7	2
CNC(=S)N(Cc1cc2cc(OC)c(OC)cc2[nH]c1=O)C1CCCC1	-6	-2	3	9	1
CCCCC(CC)CN=C(N)NC(N)=NCCCCCCN=C(N)NC(N)=NCC(CC)CCCC (stereo not drawn)	0	-7	23	90*	79*
CC(C)C(OC(=O)c1oc2ccccc2c1CSC1CCCCC1)C(=O)NC(N)=O (stereo not drawn)	/	-4	-7	/	/
N#Cc1c(SCC(N)=O)nsc1SCc1ccc(Cl)cc1	2	0	-5	-7	5
COc1cc(/C=N/n2cnn(Cc3ccccc3Cl)c2=S)cc(OC)c1OC	14	-3	11	-1	12
Cc1nc2ccccn2c1C(=O)/C=C/c1cccc([N+](=O)[O-])c1	42*	0	24	3	7
O=C(OCc1cnc(Cl)s1)c1ccccc1Cl	-11	0	4	-17	3
Oc1c(C(Nc2ccccn2)c2cccnc2)cc(Cl)c2cccnc12 (stereo not drawn)	50*	0	24	2	-10
O=C(O)CCN1C(=O)/C(=C\c2ccc(-c3nc4ccccc4s3)o2)SC1=S	27	-2	3	38	53*
O=C(C[n+]1cn(C(F)F)c2ccccc21)c1ccc(OC(F)F)cc1	0	18*	-86	-13	-11
Nc1sc(Cc2ccccc2)cc1C(=O)c1c(-c2ccccc2)[nH]c2ccccc12	15	/	/	/	/
O=C(N/N=C/c1cccs1)c1cc(-c2ccc(Cl)s2)[nH]n1	5	0	0	3	-9
Cn1c(=O)c2ccccc2n2c(CCl)nnc12	7	-3	21	7	10
O=C(CN1CCN(S(=O)(=O)N2CCCCC2)CC1)Nc1ccc(Cl)c(Cl)c1	25	-3	2	-2	13
O=C1C[C@H]2[C@H](CO)[C@@H](OC(=O)c3ccc(-c4ccccc4)cc3)C[C@H]2O1	14	3	0	-11	-3
COC(=O)c1ccc(NC(=O)C2CCCN2C(=O)OCc2ccccc2)cc1 (stereo not drawn)	18	0	-1	-1	6
Cc1cccc(C)c1NC(=O)C(c1ccccc1OC(F)(F)F)N1CCN(C)CC1 (stereo not drawn)	-2	/	/	/	/
C=CCc1cccc(/C=N/NC(=O)C(C)Nc2cccc(C)c2)c1O (stereo not drawn)	40*	-4	3	2	-8
C=C(CC[C@@H](O)C(C)(C)O)[C@H]1CC[C@]2(C)[C@@H]1CCC1[C@@]3(C)CC[C@H](O)C(C)(C)C3CC[C@]12C (stereo partly drawn)	-5	-2	-8	-6	69*
CCOC(=O)c1ccc(S(=O)(=O)N2CCN(CC(O)COc3ccc(C#N)cc3)CC2)cc1 (stereo not drawn)	50*	0	-3	-6	15
SMILES	EBI2 block	APJ agonist	APJ antagonist	CXCR6 block	CCR6 antagonist
COc1ccc(C(=O)O/N=C/c2c(C(F)(F)F)nn(C)c2SCc2ccccc2Cl)cc1	50*	-3	15	2	12
Cc1cccc2c(N=Nc3ccc(S(=O)(=O)Nc4cccc(Cl)c4)cc3[N+](=O)[O-])c(O)[nH]c12	2	-3	14	19	58*
O=C(c1ccncc1)N1CCN(c2ccc(F)cc2)CC1	-4	-2	6	-4	-3
Cc1[nH]n(C2=NCCS2)c(=O)c1N=Nc1cccc(C(F)(F)F)c1	16	-7	38	53*	58*
O=C1C(Nc2ccccc2)=C/C(=N/S(=O)(=O)c2cccs2)c2ccccc21	16	/	/	42*	64*
Cc1cc2nc(-c3ccc(Cl)cc3)c(CC3CCCCC3)n2c(C)c1Br	-7	/	/	-7	/
O=C1CC(C(=O)Nc2ccc(Cl)cc2[N+](=O)[O-])C2(CCCCC2)O1 (stereo not drawn)	-9	4	-12	-8	57*
O=[N+]([O-])c1ccc(NN=Cc2ccc(O)cc2O)nc1	14	/	/	34	63*
FC(F)(F)C1=Nc2cccc3cccc(c23)N1	-5	12	-41	62*	80*
O=C1C=CC(=O)N1Cc1ccccc1	3	2	-28	90*	107*
CCCCNC(=O)C[C@@H]1C[C@@]2(C(=O)OC)CCCCC=C2N(Cc2cccc3ccccc23)C1=O	0	/	/	3	/
CCOC(=O)CSC1=NC(=O)/C(=C/c2ccc(Br)cc2)S1	-3	-5	13	22	59*
CC1=NOC(=O)/C1=C\c1ccc(-c2ccc(Br)cc2)o1	4	/	/	41*	76*
Cc1ccsc1C1Nc2ccc3ncccc3c2C2=C1C(=O)CCC2 (stereo not drawn)	70*	0	-33	9	1
Oc1ccc(N=Nc2ccc3c(c2)OCO3)c2ccccc12	/	-12	58*	/	/
COC(=O)C1=C(C(=O)OC)SC(=C2C(=S)C(C)(C)N(C(=O)C(C)C)c3ccccc32)S1	31	-5	29	32	53*
O=C(NC1CCCCCCC1)c1ccc(CNc2c(N3CCOCC3)c(=O)c2=O)cc1	-5	-3	-14	4	7
CN(CCO)c1ccc(C=NNc2ccc([N+](=O)[O-])cc2S(=O)(=O)Nc2ccccc2C(=O)O)cc1	9	-11	1	39	62*
COc1ccc(OC)c2sc(N(CCCN(C)C)C(=O)CCS(=O)(=O)c3ccccc3)nc12	54*	0	39	62*	70*
O=[N+]([O-])c1cc(Cc2ccccc2)cc(C=Nc2ccc(N3CCOCC3)cc2)c1O	4	/	/	43*	55*
Cc1ccc([C@H]2C[C@H](O)[C@@H](n3cc(COC(=O)c4ccccc4)nn3)CN2C(=O)c2cccs2)cc1	0	/	/	2	/
O/N=C\c1ccccc1Oc1ccc(F)cc1	6	-5	-16	-1	23
CCN(CC)S(=O)(=O)c1ccc2oc(C(=O)NCc3ccc(C)cc3)c(C)c2c1	70*	2	6	-6	13

Screening results: PubChem BioAssay, Sanford-Burnham Center for Chemical Genomics
